According to ChEMBL document CHEMBL2396604, “Synthesis and structure activity relationship of tetrahydroisoquinoline-based potentiators of GluN2C and GluN2D containing N-methyl-D-aspartate receptors” (J Med Chem, 2013):

Legend:
[1] = biological target: Histamine H1 receptor (Homo sapiens) (UniProt P35367); test: Inhibition of H1 histamine receptor (unknown origin) at 5 uM by psychoactive drug screening programme assay
Procedure, shortened: (§1)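 Radioligand binding screen run by PDSP. Displacement of ligand binding was measured with test compound at 5 µM, n=4 per target.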

[2] = biological target: 5-hydroxytryptamine receptor 6 (Homo sapiens) (UniProt P50406); test: Inhibition of serotonin 5-HT6 receptor (unknown origin) at 5 uM by psychoactive drug screening programme assay
[3] = biological target: 5-hydroxytryptamine receptor 1E (Homo sapiens) (UniProt P28566); test: Inhibition of serotonin 5-HT1E receptor (unknown origin) at 5 uM by psychoactive drug screening programme assay; procedure, shortened: as §1
[4] = biological target: 5-hydroxytryptamine receptor 1D (Homo sapiens) (UniProt P28221); test: Inhibition of serotonin 5-HT1D receptor (unknown origin) at 5 uM by psychoactive drug screening programme assay; procedure, shortened: as §1
[5] = biological target: Alpha-1D adrenergic receptor (Homo sapiens) (UniProt P25100); test: Inhibition of adrenergic alpha1D receptor (unknown origin) at 5 uM by psychoactive drug screening programme assay; procedure, shortened: as §1
[6] = biological target: 5-hydroxytryptamine receptor 3A (Rattus norvegicus) (UniProt P35563); test: Activity at rat recombinant serotonin 5-HT3A receptor expressed in Xenopus oocytes assessed as effect on serotonin-induced activation at 3 uM by two-electrode voltage clamp technique relative to control; type: cell-based; conditions: Oocyte
Procedure, shortened: (§2)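 Two-electrode voltage clamp of Xenopus oocytes injected with 1–5 ng cRNA and kept in Barth's solution at 15°C for 2–5 days. Oocytes were perfused with 90 mM NaCl, 1.0 KCl, 0.5 BaCl2, 0.005 EDTA, 10 HEPES, pH 7.4, 23°C, and held at -40 mV. Compound was co-applied at 3 µM with agonist from 20 mM DMSO stocks, final DMSO 0.05–0.5%.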

[7] = biological target: Beta-2 adrenergic receptor (Homo sapiens) (UniProt P07550); test: Inhibition of adrenergic beta2 receptor (unknown origin) at 5 uM by psychoactive drug screening programme assay; procedure, shortened: as §1
[8] = biological target: Glutamate NMDA receptor; Grin1/Grin2b (Rattus norvegicus) (UniProt P35439+Q00960); test: Activity at rat recombinant GluN1/GluN2B receptor expressed in Xenopus oocytes assessed as effect of glycine/glutamate-induced response at 3 uM by two-electrode voltage clamp technique relative to control; type: cell-based; conditions: Oocyte; procedure, shortened: as §2
[9] = biological target: Neuronal acetylcholine receptor subunit alpha-7 (Homo sapiens) (UniProt P36544); test: Activity at human recombinant alpha7 nAChR expressed in Xenopus oocytes assessed as effect on acetylcholine-induced activation at 3 uM by two-electrode voltage clamp technique relative to control; type: cell-based; conditions: Oocyte; procedure, shortened: as §2
[10] = biological target: 5-hydroxytryptamine receptor 2C (Homo sapiens) (UniProt P28335); test: Inhibition of serotonin 5-HT2C receptor (unknown origin) at 5 uM by psychoactive drug screening programme assay; procedure, shortened: as §1
[11] = biological target: D(1A) dopamine receptor (Homo sapiens) (UniProt P21728); test: Inhibition of dopamine D1 receptor (unknown origin) at 5 uM by psychoactive drug screening programme assay; procedure, shortened: as §1
[12] = biological target: Glutamate receptor ionotropic, kainate 2 (Rattus norvegicus) (UniProt P42260); test: Activity at rat recombinant GluK2 receptor expressed in Xenopus oocytes assessed as effect on glutamate-induced response at 3 uM by two-electrode voltage clamp technique relative to control; type: cell-based; conditions: Oocyte; procedure, shortened: as §2
[13] = biological target: Sodium-dependent dopamine transporter (Homo sapiens) (UniProt Q01959); test: Inhibition of dopamine transporter (unknown origin) at 5 uM by psychoactive drug screening programme assay; procedure, shortened: as §1
[14] = biological target: Sigma non-opioid intracellular receptor 1 (Homo sapiens) (UniProt Q99720); test: Inhibition of sigma1 receptor (unknown origin) at 5 uM by psychoactive drug screening programme assay
[15] = biological target: Histamine H3 receptor (Homo sapiens) (UniProt Q9Y5N1); test: Inhibition of H3 histamine receptor (unknown origin) at 5 uM by psychoactive drug screening programme assay; procedure, shortened: as §1
[16] = biological target: D(3) dopamine receptor (Homo sapiens) (UniProt P35462); test: Inhibition of dopamine D3 receptor (unknown origin) at 5 uM by psychoactive drug screening programme assay; procedure, shortened: as §1
[17] = biological target: Glutamate receptor 2 (Rattus norvegicus) (UniProt P19491); test: Activity at rat recombinant GluA2 receptor expressed in Xenopus oocytes assessed as effect on glutamate-induced response at 3 uM by two-electrode voltage clamp technique relative to control; type: cell-based; conditions: Oocyte; procedure, shortened: as §2
[18] = biological target: Muscarinic acetylcholine receptor M1 (Homo sapiens) (UniProt P11229); test: Inhibition of M1 receptor (unknown origin) at 5 uM by psychoactive drug screening programme assay; procedure, shortened: as §1
[19] = biological target: Alpha-1A adrenergic receptor (Homo sapiens) (UniProt P35348); test: Inhibition of adrenergic alpha1A receptor (unknown origin) at 5 uM by psychoactive drug screening programme assay; procedure, shortened: as §1
[20] = biological target: 5-hydroxytryptamine receptor 1A (Homo sapiens) (UniProt P08908); test: Inhibition of serotonin 5-HT1A receptor (unknown origin) at 5 uM by psychoactive drug screening programme assay; procedure, shortened: as §1
[21] = biological target: Mu-type opioid receptor (Homo sapiens) (UniProt P35372); test: Inhibition of mu opioid receptor (unknown origin) at 5 uM by psychoactive drug screening programme assay; procedure, shortened: as §1
[22] = biological target: Delta-type opioid receptor (Homo sapiens) (UniProt P41143); test: Inhibition of delta opioid receptor (unknown origin) at 5 uM by psychoactive drug screening programme assay; procedure, shortened: as §1
[23] = biological target: Muscarinic acetylcholine receptor M4 (Homo sapiens) (UniProt P08173); test: Inhibition of M4 receptor (unknown origin) at 5 uM by psychoactive drug screening programme assay; procedure, shortened: as §1
[24] = biological target: 5-hydroxytryptamine receptor 1B (Homo sapiens) (UniProt P28222); test: Inhibition of serotonin 5-HT1B receptor (unknown origin) at 5 uM by psychoactive drug screening programme assay; procedure, shortened: as §1
[25] = biological target: Glutamate NMDA receptor; Grin1/Grin2c (Rattus norvegicus) (UniProt P35439+Q00961); test: Activity at rat recombinant GluN1/GluN2C receptor expressed in Xenopus oocytes assessesed as effect of glycine/glutamate-induced response at 3 uM by two-electrode voltage clamp technique relative to control; type: cell-based; conditions: Oocyte; procedure, shortened: as §2
[26] = biological target: P2X purinoceptor 2 (Homo sapiens) (UniProt Q9UBL9); test: Activity at human recombinant purinergic P2X2 receptor expressed in Xenopus oocytes assessed as effect on ATP-induced activation at 3 uM by two-electrode voltage clamp technique relative to control; type: cell-based; conditions: Oocyte; procedure, shortened: as §2
[27] = biological target: Neuronal acetylcholine receptor; alpha3/beta4 (Homo sapiens) (UniProt P30926+P32297); test: Activity at human recombinant alpha3beta4 nAChR expressed in Xenopus oocytes assessed as effect on acetylcholine-induced activation at 3 uM by two-electrode voltage clamp technique relative to control; type: cell-based; conditions: Oocyte; procedure, shortened: as §2
[28] = biological target: Glutamate NMDA receptor; Grin1/Grin2a (Rattus norvegicus) (UniProt P35439+Q00959); test: Activity at rat recombinant GluN1/GluN2A receptor expressed in Xenopus oocytes assessesed as effect of glycine/glutamate-induced response at 3 uM by two-electrode voltage clamp technique relative to control; type: cell-based; conditions: Oocyte; procedure, shortened: as §2
[29] = biological target: 5-hydroxytryptamine receptor 3A (Homo sapiens) (UniProt P46098); test: Inhibition of serotonin 5-HT3 receptor (unknown origin) at 5 uM by psychoactive drug screening programme assay
[30] = biological target: D(4) dopamine receptor (Homo sapiens) (UniProt P21917); test: Inhibition of dopamine D4 receptor (unknown origin) at 5 uM by psychoactive drug screening programme assay; procedure, shortened: as §1

Beta-2 adrenergic receptor (Homo sapiens), sequence (P07550 whole entry, looked up): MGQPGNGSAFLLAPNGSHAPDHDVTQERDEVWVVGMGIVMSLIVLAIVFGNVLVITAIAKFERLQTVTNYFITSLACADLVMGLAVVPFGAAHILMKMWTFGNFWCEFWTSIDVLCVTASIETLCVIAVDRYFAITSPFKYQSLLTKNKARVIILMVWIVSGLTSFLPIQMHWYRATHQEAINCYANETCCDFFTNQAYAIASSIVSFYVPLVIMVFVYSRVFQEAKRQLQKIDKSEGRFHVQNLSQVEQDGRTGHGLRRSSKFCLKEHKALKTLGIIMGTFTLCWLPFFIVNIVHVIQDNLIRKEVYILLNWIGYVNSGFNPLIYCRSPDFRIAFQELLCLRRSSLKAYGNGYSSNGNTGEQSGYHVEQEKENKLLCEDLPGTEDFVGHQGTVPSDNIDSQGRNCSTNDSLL
Alpha-1A adrenergic receptor (Homo sapiens), sequence (P35348 whole entry): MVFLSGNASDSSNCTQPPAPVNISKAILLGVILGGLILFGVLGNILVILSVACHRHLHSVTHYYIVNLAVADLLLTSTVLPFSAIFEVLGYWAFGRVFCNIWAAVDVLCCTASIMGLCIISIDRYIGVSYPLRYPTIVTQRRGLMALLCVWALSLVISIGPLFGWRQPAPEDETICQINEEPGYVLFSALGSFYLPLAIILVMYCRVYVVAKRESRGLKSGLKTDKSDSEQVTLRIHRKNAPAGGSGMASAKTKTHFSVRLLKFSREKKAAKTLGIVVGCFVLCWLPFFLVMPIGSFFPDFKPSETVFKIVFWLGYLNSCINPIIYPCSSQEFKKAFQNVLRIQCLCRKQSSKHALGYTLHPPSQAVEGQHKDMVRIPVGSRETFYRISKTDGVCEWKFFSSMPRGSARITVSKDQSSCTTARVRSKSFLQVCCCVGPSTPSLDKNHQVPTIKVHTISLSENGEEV
Muscarinic acetylcholine receptor M1 (Homo sapiens), sequence (P11229 whole entry): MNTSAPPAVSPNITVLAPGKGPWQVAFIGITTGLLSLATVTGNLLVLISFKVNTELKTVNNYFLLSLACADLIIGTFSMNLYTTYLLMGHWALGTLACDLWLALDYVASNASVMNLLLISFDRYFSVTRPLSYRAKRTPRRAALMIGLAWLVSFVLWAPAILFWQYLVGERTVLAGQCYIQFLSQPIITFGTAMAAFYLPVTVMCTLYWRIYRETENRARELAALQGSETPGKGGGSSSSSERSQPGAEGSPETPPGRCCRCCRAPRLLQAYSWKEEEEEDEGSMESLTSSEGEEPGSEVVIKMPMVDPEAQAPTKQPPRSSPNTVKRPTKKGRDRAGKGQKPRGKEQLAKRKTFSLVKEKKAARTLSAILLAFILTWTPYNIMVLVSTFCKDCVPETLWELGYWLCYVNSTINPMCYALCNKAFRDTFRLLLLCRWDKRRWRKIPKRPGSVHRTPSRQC
5-hydroxytryptamine receptor 3A (Homo sapiens), sequence (P46098 whole entry): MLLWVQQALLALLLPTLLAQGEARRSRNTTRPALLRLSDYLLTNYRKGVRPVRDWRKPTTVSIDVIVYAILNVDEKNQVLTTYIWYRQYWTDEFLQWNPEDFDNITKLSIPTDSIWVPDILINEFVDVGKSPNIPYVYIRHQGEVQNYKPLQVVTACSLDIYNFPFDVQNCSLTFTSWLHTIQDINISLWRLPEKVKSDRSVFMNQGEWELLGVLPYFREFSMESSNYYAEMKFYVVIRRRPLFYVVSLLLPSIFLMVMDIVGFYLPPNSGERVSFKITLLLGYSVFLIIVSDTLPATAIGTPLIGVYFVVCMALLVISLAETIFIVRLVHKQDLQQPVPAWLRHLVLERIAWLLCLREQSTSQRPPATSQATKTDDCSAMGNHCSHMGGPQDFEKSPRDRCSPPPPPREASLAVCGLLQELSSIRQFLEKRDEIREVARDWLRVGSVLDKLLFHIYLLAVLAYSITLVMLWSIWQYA
Histamine H1 receptor (Homo sapiens), sequence (P35367 whole entry): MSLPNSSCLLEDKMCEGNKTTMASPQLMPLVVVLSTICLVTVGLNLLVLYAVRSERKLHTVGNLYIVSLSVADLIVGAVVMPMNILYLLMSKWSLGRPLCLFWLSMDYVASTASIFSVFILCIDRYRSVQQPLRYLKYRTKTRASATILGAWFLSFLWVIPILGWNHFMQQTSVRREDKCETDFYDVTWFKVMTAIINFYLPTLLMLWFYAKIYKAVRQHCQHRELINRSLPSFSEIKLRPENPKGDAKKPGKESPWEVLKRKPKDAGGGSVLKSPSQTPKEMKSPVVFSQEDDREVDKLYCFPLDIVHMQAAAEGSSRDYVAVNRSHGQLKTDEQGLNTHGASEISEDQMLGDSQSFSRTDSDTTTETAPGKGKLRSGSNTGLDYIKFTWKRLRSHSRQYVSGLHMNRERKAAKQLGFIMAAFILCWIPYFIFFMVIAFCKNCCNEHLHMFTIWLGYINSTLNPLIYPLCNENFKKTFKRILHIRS
Delta-type opioid receptor (Homo sapiens), sequence (P41143 whole entry): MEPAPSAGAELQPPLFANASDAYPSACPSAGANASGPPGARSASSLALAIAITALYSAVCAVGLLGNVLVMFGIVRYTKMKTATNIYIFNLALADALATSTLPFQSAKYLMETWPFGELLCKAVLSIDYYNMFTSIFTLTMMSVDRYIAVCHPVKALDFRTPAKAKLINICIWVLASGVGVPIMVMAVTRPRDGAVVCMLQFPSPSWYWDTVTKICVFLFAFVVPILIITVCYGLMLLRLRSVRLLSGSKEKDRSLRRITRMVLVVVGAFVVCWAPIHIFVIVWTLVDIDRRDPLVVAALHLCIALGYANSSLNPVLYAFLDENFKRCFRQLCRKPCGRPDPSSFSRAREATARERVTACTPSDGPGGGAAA
Sodium-dependent dopamine transporter (Homo sapiens), sequence (Q01959 whole entry): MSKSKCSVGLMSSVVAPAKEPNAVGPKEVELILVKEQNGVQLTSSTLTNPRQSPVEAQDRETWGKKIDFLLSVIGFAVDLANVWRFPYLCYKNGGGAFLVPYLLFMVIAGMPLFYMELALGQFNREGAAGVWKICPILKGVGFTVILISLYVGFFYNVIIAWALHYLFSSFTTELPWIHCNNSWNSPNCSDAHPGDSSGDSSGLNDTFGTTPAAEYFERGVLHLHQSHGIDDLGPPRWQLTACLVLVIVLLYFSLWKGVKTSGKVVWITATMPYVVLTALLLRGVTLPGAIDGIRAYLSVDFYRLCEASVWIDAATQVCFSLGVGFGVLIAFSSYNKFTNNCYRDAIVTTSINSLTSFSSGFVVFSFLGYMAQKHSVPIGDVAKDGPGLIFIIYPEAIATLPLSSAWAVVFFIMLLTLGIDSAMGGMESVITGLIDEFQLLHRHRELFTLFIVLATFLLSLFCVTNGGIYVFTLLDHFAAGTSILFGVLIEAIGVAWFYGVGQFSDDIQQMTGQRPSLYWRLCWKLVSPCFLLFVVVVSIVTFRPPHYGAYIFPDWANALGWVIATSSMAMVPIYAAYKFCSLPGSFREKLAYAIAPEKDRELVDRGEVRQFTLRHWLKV
Glutamate receptor ionotropic, kainate 2 (Rattus norvegicus), sequence (P42260 whole entry): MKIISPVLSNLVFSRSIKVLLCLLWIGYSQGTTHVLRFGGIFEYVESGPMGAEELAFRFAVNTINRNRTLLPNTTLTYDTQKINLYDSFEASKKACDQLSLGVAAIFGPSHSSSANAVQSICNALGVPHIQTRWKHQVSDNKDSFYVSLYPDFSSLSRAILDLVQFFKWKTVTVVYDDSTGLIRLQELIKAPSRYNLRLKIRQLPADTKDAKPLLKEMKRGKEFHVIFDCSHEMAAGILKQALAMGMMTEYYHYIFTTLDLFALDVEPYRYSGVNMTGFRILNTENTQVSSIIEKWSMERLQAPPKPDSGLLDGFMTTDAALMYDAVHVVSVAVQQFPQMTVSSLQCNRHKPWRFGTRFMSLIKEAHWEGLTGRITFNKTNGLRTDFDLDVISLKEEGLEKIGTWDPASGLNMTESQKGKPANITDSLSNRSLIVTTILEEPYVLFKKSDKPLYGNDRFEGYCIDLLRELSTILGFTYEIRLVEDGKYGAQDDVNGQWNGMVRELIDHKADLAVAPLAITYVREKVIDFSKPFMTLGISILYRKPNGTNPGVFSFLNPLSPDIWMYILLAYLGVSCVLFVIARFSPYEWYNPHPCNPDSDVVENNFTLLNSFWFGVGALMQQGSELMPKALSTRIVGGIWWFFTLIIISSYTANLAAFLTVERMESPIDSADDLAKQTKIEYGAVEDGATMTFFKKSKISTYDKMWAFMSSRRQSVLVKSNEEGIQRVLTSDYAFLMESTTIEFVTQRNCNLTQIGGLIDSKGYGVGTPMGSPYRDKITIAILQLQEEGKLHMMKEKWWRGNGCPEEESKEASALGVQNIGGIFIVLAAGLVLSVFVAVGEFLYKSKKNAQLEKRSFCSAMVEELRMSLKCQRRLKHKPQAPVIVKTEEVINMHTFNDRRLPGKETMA
D(3) dopamine receptor (Homo sapiens), sequence (P35462 whole entry): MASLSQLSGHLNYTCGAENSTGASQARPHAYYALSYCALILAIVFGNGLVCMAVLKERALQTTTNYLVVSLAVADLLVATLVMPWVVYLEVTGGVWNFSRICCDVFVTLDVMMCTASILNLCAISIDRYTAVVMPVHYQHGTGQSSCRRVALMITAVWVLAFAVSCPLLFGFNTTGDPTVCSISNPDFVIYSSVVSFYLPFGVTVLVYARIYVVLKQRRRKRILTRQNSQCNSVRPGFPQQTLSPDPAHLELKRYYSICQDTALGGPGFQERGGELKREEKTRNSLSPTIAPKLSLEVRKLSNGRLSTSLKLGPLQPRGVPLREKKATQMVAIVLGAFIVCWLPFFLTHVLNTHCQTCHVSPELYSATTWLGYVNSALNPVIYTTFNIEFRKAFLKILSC
5-hydroxytryptamine receptor 1E (Homo sapiens), sequence (P28566 whole entry): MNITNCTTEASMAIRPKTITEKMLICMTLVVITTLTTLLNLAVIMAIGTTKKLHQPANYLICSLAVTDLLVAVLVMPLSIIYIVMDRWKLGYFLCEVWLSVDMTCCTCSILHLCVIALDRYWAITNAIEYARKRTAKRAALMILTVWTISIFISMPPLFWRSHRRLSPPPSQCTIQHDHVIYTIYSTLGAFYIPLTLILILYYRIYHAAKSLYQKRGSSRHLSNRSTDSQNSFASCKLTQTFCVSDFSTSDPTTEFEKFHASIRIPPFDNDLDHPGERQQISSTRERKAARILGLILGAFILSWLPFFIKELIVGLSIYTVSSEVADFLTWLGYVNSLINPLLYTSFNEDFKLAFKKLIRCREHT

COc1ccc(OCC2c3ccc(OCc4ccccc4)cc3CCN2C(=O)c2cccc(Br)c2)cc1 (stereo not given)
inhibition [1]: < 50% | inhibition [2]: < 50% | inhibition [3]: < 50% | inhibition [4]: < 50% | inhibition [5]: < 50% | Activity [6]: 93% | inhibition [7]: < 50% | Activity [8]: 102% | Activity [9]: 90% | inhibition [10]: < 50% | inhibition [11]: < 50% | Activity [12]: 98% | inhibition [13]: < 50% | inhibition [14]: < 50% | inhibition [15]: < 50% | inhibition [16]: < 50% | Activity [17]: 97% | inhibition [18]: < 50% | inhibition [19]: < 50% | inhibition [20]: < 50% | inhibition [21]: < 50% | inhibition [22]: < 50% | inhibition [23]: < 50% | inhibition [24]: < 50% | Activity [25]: 247% | Activity [26]: 94% | Activity [27]: 95% | Activity [28]: 105% | inhibition [29]: < 50% | inhibition [30]: < 50%
